Experimental data: ChEMBL document CHEMBL1177711, “Novel quinolizidinyl derivatives as antiarrhythmic agents: 2. Further investigation” (J Med Chem, 2010)
Activity calls are given as the source filed them.

Tests used:
[1] = Negative chronotropic activity against potassium-induced contraction in guinea pig left atrium assessed as decrease atrial rate; type: functional, tissue-based; details: Cavia porcellus, Cardiac atrium
[2] = Negative inotropic activity against potassium-induced contraction in guinea pig left atrium assessed as decrease in developed tension; type: functional, tissue-based; details: Cavia porcellus, Cardiac atrium
[3] = Negative chronotropic activity against potassium-induced contraction in guinea pig left atrium assessed as decrease atrial rate at 100 uM relative to control; type: functional, Cavia porcellus, Cardiac atrium; parameters: scale not given: the % may be the effect or the level left
[4] = Negative inotropic activity against potassium-induced contraction in guinea pig left atrium assessed as decrease in developed tension at 10 uM relative to control; type: functional, Cavia porcellus, Cardiac atrium; parameters: scale not given: the % may be the effect or the level left
[5] = Antiarrhythmic activity in sinusoidal alternating current-induced guinea pig left atrium assessed as increase in current strength at which extra beats occur measured every 30 mins; type: functional, tissue-based; details: Cavia porcellus, Cardiac atrium, 0.5 h
Procedure, shortened: (§1)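 Isolated guinea pig left atria, electrically driven at 1 Hz, were exposed to sinusoidal alternating current to induce arrhythmia. The read-out was the rise in the ac-arrhythmia threshold over concentrations up to 100 μM.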

[6] = Antiarrhythmic activity in sinusoidal alternating current-induced guinea pig left atrium assessed as increase in current strength at which extra beats occur at 50 uM measured every 30 mins; type: functional, Cavia porcellus, Cardiac atrium; procedure, shortened: as §1
[7] = Cardioprotective effect in Langendorff perfused guinea pig spontaneously beating […] assessed as duration of ventricular action potential at 10 uM (RVb = 140 to 161 +/- 2 to 8 ms); type: functional, Cavia porcellus, Cardiac ventricle
Procedure, shortened: (§2)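 Whole guinea pig hearts were Langendorff-perfused and their ECG recorded at graded concentrations. Intervals read were PR (atrioventricular conduction time), QT (ventricular action potential duration) and QRS (intraventricular conduction time).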

[8] = Cardioprotective effect in Langendorff perfused guinea pig spontaneously beating […] assessed as duration of ventricular action potential at 1 uM (RVb = 140 to 161 +/- 2 to 8 ms); type: functional, Cavia porcellus, Cardiac ventricle; procedure, shortened: as §2
[9] = Cardioprotective effect in Langendorff perfused guinea pig spontaneously beating […] assessed as atrioventicular conduction time at 1 uM (RVb = 50 to 55 +/- 1 to 4 ms); type: functional; details: Cavia porcellus; procedure, shortened: as §2
[10] = Cardioprotective effect in Langendorff perfused guinea pig spontaneously beating […] assessed as duration of ventricular action potential at 0.1 uM (RVb = 140 to 161 +/- 2 to 8 ms); type: functional, Cavia porcellus, Cardiac ventricle; procedure, shortened: as §2
[11] = Cardioprotective effect in Langendorff perfused guinea pig spontaneously beating […] assessed as duration of ventricular action potential at 0.01 uM (RVb = 140 to 161 +/- 2 to 8 ms); type: functional, Cavia porcellus, Cardiac ventricle; procedure, shortened: as §2
[12] = Cardioprotective effect in Langendorff perfused guinea pig spontaneously beating […] assessed as duration of ventricular action potential at 0.001 uM (RVb = 140 to 161 +/- 2 to 8 ms); type: functional, Cavia porcellus, Cardiac ventricle; procedure, shortened: as §2
[13] = Cardioprotective effect in Langendorff perfused guinea pig spontaneously beating […] assessed as intraventicular conduction time at 10 uM (RVb = 19 to 24 +/- 1 to 2 ms); type: functional; details: Cavia porcellus; procedure, shortened: as §2
[14] = Cardioprotective effect in Langendorff perfused guinea pig spontaneously beating […] assessed as intraventicular conduction time at 1 uM (RVb = 19 to 24 +/- 1 to 2 ms); type: functional; details: Cavia porcellus; procedure, shortened: as §2
[15] = Cardioprotective effect in Langendorff perfused guinea pig spontaneously beating […] assessed as intraventicular conduction time at 0.1 uM (RVb = 19 to 24 +/- 1 to 2 ms); type: functional; details: Cavia porcellus; procedure, shortened: as §2
[16] = Cardioprotective effect in Langendorff perfused guinea pig spontaneously beating […] assessed as intraventicular conduction time at 0.01 uM (RVb = 19 to 24 +/- 1 to 2 ms); type: functional; details: Cavia porcellus; procedure, shortened: as §2
[17] = Cardioprotective effect in Langendorff perfused guinea pig spontaneously beating […] assessed as intraventicular conduction time at 0.001 uM (RVb = 19 to 24 +/- 1 to 2 ms); type: functional; details: Cavia porcellus; procedure, shortened: as §2
[18] = Cardioprotective effect in Langendorff perfused guinea pig spontaneously beating […] assessed as atrioventicular conduction time at 10 uM (RVb = 50 to 55 +/- 1 to 4 ms); type: functional; details: Cavia porcellus; procedure, shortened: as §2
[19] = Cardioprotective effect in Langendorff perfused guinea pig spontaneously beating […] assessed as atrioventicular conduction time at 0.1 uM (RVb = 50 to 55 +/- 1 to 4 ms); type: functional; details: Cavia porcellus; procedure, shortened: as §2
[20] = Cardioprotective effect in Langendorff perfused guinea pig spontaneously beating […] assessed as atrioventicular conduction time at 0.01 uM (RVb = 50 to 55 +/- 1 to 4 ms); type: functional; details: Cavia porcellus; procedure, shortened: as §2
[21] = Cardioprotective effect in Langendorff perfused guinea pig spontaneously beating […] assessed as atrioventicular conduction time at 0.001 uM (RVb = 50 to 55 +/- 1 to 4 ms); type: functional; details: Cavia porcellus; procedure, shortened: as §2
Heart [22] = test: Cardioprotective effect in Langendorff perfused guinea pig spontaneously beating […] assessed as heart rat at 0.001 uM (RVb = 175 to 190 +/- 5 to 11 bpm); type: functional, Cavia porcellus
Heart [23] = test: Cardioprotective effect in Langendorff perfused guinea pig spontaneously beating […] assessed as heart rat at 0.01 uM (RVb = 175 to 190 +/- 5 to 11 bpm); type: functional, Cavia porcellus
Heart [24] = test: Cardioprotective effect in Langendorff perfused guinea pig spontaneously beating […] assessed as heart rat at 0.1 uM (RVb = 175 to 190 +/- 5 to 11 bpm); type: functional, Cavia porcellus
Heart [25] = test: Cardioprotective effect in Langendorff perfused guinea pig spontaneously beating […] assessed as heart rat at 1 uM (RVb = 175 to 190 +/- 5 to 11 bpm); type: functional, Cavia porcellus
Heart [26] = test: Cardioprotective effect in Langendorff perfused guinea pig spontaneously beating […] assessed as heart rat at 10 uM (RVb = 175 to 190 +/- 5 to 11 bpm); type: functional, Cavia porcellus
[27] = Negative chronotropic activity against potassium-induced contraction in guinea pig left atrium assessed as decrease atrial rate at 0.5 uM relative to control; type: functional, Cavia porcellus, Cardiac atrium; parameters: scale not given: the % may be the effect or the level left
Cavia porcellus [28] = organism: Cavia porcellus; test: Agonist activity at muscarinic M2 receptor in guinea pig left atrium assessed as negative ionotropic activity in presence of carbachol; type: functional, tissue-based; details: Cardiac atrium
Aorta [29] = test: Vasorelaxant activity in potassium depolarized guinea pig aortic strip assessed as inhibition of calcium-induced contraction at 100 uM; type: functional; details: Cavia porcellus
[30] = Negative inotropic activity against potassium-induced contraction in guinea pig left atrium assessed as decrease in developed tension at 5 uM relative to control; type: functional, Cavia porcellus, Cardiac atrium; parameters: scale not given: the % may be the effect or the level left
[31] = Antiarrhythmic activity in sinusoidal alternating current-induced guinea pig left atrium assessed as increase in current strength at which extra beats occur at 10 uM measured every 30 mins; type: functional, Cavia porcellus, Cardiac atrium; procedure, shortened: as §1
Aorta [32] = test: Negative inotropic activity in potassium depolarized guinea pig aortic strip assessed as inhibition of calcium-induced contraction at 1 uM; type: functional, tissue-based; details: Cavia porcellus
Cavia porcellus [33] = organism: Cavia porcellus; test: Negative inotropic activity in guinea pig longitudinal smooth muscle assessed as inhibition of calcium-induced contraction at 1 uM; type: functional
[34] = Negative chronotropic activity against potassium-induced contraction in guinea pig left atrium assessed as decrease atrial rate at 50 uM relative to control; type: functional, Cavia porcellus, Cardiac atrium; parameters: scale not given: the % may be the effect or the level left
[35] = Negative inotropic activity against potassium-induced contraction in guinea pig left atrium assessed as decrease in developed tension at 50 uM relative to control; type: functional, Cavia porcellus, Cardiac atrium; parameters: scale not given: the % may be the effect or the level left
Aorta [36] = test: Vasorelaxant activity in potassium depolarized guinea pig aortic strip assessed as inhibition of calcium-induced contraction at 50 uM; type: functional; details: Cavia porcellus
[37] = Negative chronotropic activity against potassium-induced contraction in guinea pig left atrium assessed as decrease atrial rate at 10 uM relative to control; type: functional, Cavia porcellus, Cardiac atrium; parameters: scale not given: the % may be the effect or the level left

Work on `Cc1cc(C(=O)c2ccccc2)ccc1NC(=O)C[C@@H]1CCCN2CCCC[C@H]12` yielded an EC50 [1] of 6.14 µM, an EC50 [2] of 44 nM and an Activity [3] of 59%. For the same compound, the Activity [4] was 79%, the EC50 [5] was 150 nM and the Activity [6] was 64%. The Activity [7] was 170 ms, the Activity [8] was 162 ms and the AV conduction time [9] was 56 ms. The Activity [10] was 155 ms, the Activity [11] was 154 ms and the Activity [12] was 158 ms. For the same compound, the intraventricular conduction time [13] was 25 ms, the intraventricular conduction time [14] was 22 ms and the intraventricular conduction time [15] was 23 ms. The intraventricular conduction time [16] was 20 ms, the intraventricular conduction time [17] was 23 ms and the AV conduction time [18] was 57 ms. For the same compound, the AV conduction time [19] was 53 ms, the AV conduction time [20] was 54 ms and the AV conduction time [21] was 54 ms. For the same compound, the Activity (Heart [22]) was 177 bpm, the Activity (Heart [23]) was 171 bpm and the Activity (Heart [24]) was 158 bpm. For the same compound, the Activity (Heart [25]) was 145 bpm and the Activity (Heart [26]) was 137 bpm.

Work on `Cc1cc(C(=O)c2ccccc2)cc(C)c1NC(=O)C[C@@H]1CCCN2CCCC[C@H]12` yielded an Activity [27] of 70%.

With `C[N+](C)(C)CCOC(N)=O` the inhibition (Cavia porcellus [28]) was “inactive”.

`CC(=O)Nc1ccc(C(=O)NC[C@@H]2CCCN3CCCC[C@H]23)cc1` showed an Activity [27] of 14% and an EC50 [2] of 56 nM.

Compound `COc1cc(NC(C)=O)c(Cl)cc1C(=O)NC[C@@H]1CCCN2CCCC[C@H]12` has an inhibition at 100 µM (Aorta [29]) of 4%, an EC50 [2] of 18 nM and an Activity [3] of 6%. It also gave an Activity [30] of 93%, an EC50 [5] of 240 nM and an Activity [31] of 84%. It also gave an Activity [7] of 155 ms, an Activity [8] of 152 ms and an AV conduction time [9] of 56 ms. It also gave an Activity [10] of 150 ms, an Activity [11] of 141 ms and an Activity [12] of 139 ms. The intraventricular conduction time [13] was 22 ms, the intraventricular conduction time [14] was 22 ms and the intraventricular conduction time [15] was 21 ms. For the same compound, the intraventricular conduction time [16] was 20 ms, the intraventricular conduction time [17] was 20 ms and the AV conduction time [18] was 56 ms. The AV conduction time [19] was 53 ms, the AV conduction time [20] was 54 ms and the AV conduction time [21] was 52 ms. The Activity (Heart [22]) was 172 bpm, the Activity (Heart [23]) was 170 bpm and the Activity (Heart [24]) was 168 bpm. For the same compound, the Activity (Heart [25]) was 167 bpm, the Activity (Heart [26]) was 165 bpm and the inhibition (Aorta [32]) was “inactive”. For the same compound, the inhibition (Cavia porcellus [33]) was “inactive”.

Work on `COc1cc(N)c(Cl)cc1C(=O)NC[C@@H]1CCCN2CCCC[C@H]12` yielded an inhibition at 100 µM (Aorta [29]) of 6%, an EC50 [2] of 350 nM and an Activity [34] of 22%. The Activity [35] was 95%, the EC50 [5] was 6730 nM and the Activity [6] was 113%.

With `C=C[C@H]1CN2CC[C@H]1C[C@@H]2[C@@H](O)c1ccnc2ccc(OC)cc12` [QUINIDINE] the inhibition at 50 µM (Aorta [36]) was 30%, the AV conduction time [9] was 60 ms and the intraventricular conduction time [13] was 39 ms. The intraventricular conduction time [14] was 35 ms, the intraventricular conduction time [15] was 31 ms and the intraventricular conduction time [16] was 27 ms. It also gave an intraventricular conduction time [17] of 25 ms, an AV conduction time [18] of 70 ms and an AV conduction time [19] of 57 ms. For the same compound, the AV conduction time [20] was 54 ms and the AV conduction time [21] was 53 ms.

Compound `Cc1cccc(C)c1NCCSC[C@@H]1CCCN2CCCC[C@H]12` has an inhibition at 100 µM (Aorta [29]) of 34%, an EC50 [1] of 8.42 µM and an Activity [37] of 62%. The Activity [4] was 37%, the EC50 [5] was 310 nM and the Activity [31] was 129%. The Activity [7] was 175 ms, the Activity [8] was 170 ms and the AV conduction time [9] was 57 ms. The Activity [10] was 168 ms, the Activity [11] was 162 ms and the Activity [12] was 160 ms. It also gave an intraventricular conduction time [13] of 26 ms, an intraventricular conduction time [14] of 25 ms and an intraventricular conduction time [15] of 24 ms. It also gave an intraventricular conduction time [16] of 23 ms, an intraventricular conduction time [17] of 23 ms and an AV conduction time [18] of 60 ms. For the same compound, the AV conduction time [19] was 55 ms, the AV conduction time [20] was 55 ms and the AV conduction time [21] was 55 ms. It also gave an Activity (Heart [22]) of 186 bpm, an Activity (Heart [23]) of 185 bpm and an Activity (Heart [24]) of 179 bpm. The Activity (Heart [25]) was 158 bpm and the Activity (Heart [26]) was 142 bpm.

`CCN(CC)CC(=O)Nc1c(C)cccc1C` [LIDOCAINE] showed an inhibition at 50 µM (Aorta [36]) of 14%.
